# Columns and labels:
# HL-60 = test: Antiproliferative activity against human HL-60 cells assessed as cell growth at 0.0001 M incubated for 48 hrs by SRB assay relative to control; type: functional; conditions: read-out: Activity
# How it was run: (§1)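 NCI-60 five-dose screen (10^-4 to 10^-8 M). Cells grown in RPMI 1640 with 5% FBS and 2 mM L-glutamine, plated at 5,000-40,000 cells/well and preincubated 24 h. Drug given from DMSO stock, then 48 h at 37 °C, 5% CO2. For adherent lines, cells fixed with cold TCA, SRB-stained and read at 515 nm. Percent growth taken against time-zero and untreated control.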
# OVCAR-8 = test: Growth inhibition against human OVCAR-8 cells assessed as total growth inhibitory concentration incubated for 48 hrs by sulforhodamine B assay; type: functional
# KM12 = test: Growth inhibition against human KM12 cells incubated for 48 hrs by sulforhodamine B assay; type: functional
# HCT-15 = test: Growth inhibition against human HCT-15 cells incubated for 48 hrs by sulforhodamine B assay; type: functional
# A498 = test: Antiproliferative activity against human A498 cells assessed as cell growth at 0.0001 M incubated for 48 hrs by SRB assay relative to control; type: functional; conditions: read-out: Activity
# How it was run: (§2)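 NCI-60 five-dose screen over 10^-4–10^-8 M (10-fold dilutions). Cells grown in RPMI 1640 with 5% FBS and 2 mM L-glutamine, seeded at 5,000–40,000 cells/well and preincubated 24 h. Drug from DMSO stock, 48 h at 37 °C, 5% CO2. Adherent cells TCA-fixed and stained with 0.4% SRB; A515 read. Percent growth = (Ti−Tz)/(C−Tz)×100, or (Ti−Tz)/Tz×100 when Ti<Tz.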
# RXF 393 = test: Antiproliferative activity against human RXF 393 cells assessed as cell growth at 0.0001 M incubated for 48 hrs by SRB assay relative to control; type: functional; conditions: read-out: Activity
# MOLT-4 [1] = test: Antiproliferative activity against human MOLT-4 cells assessed as cell growth inhibition by measuring lethal concentration incubated for 48 hrs by sulforhodamine B assay; type: functional; conditions: read-out: LC50 (the source's name)
# Albumin = Albumin (Bos taurus, UniProt P02769); test: Binding affinity to bovine serum albumin assessed as binding constant by Benesi-Hildebrand equation based UV-vis spectrophotometric method; conditions: cattle
# Albumin, sequence (P02769 whole entry): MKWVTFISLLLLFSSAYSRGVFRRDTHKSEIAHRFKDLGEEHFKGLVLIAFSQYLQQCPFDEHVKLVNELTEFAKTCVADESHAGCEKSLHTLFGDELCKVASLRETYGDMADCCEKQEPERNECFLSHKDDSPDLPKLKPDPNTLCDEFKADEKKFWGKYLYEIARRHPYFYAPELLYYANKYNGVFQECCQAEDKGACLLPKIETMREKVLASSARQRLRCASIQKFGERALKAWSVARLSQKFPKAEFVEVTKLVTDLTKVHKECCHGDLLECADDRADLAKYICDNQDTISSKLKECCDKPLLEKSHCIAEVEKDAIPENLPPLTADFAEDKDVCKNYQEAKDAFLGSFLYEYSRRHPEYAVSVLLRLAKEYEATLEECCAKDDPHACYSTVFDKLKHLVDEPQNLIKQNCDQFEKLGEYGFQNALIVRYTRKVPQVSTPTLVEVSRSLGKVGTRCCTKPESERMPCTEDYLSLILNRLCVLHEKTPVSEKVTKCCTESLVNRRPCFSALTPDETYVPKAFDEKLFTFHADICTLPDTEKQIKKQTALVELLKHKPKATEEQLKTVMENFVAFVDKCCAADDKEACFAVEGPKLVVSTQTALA
# UACC-62 [2] = test: Antiproliferative activity against human UACC-62 cells assessed as cell growth at 0.00001 M incubated for 48 hrs by SRB assay relative to control; type: functional; conditions: read-out: Activity
# 786-0 = test: Antiproliferative activity against human 786-0 cells assessed as cell growth at 0.00001 M incubated for 48 hrs by SRB assay relative to control; type: functional; conditions: read-out: Activity; how it was run: as §2
# MOLT-4 [3] = test: Growth inhibition against human MOLT-4 cells assessed as total growth inhibitory concentration incubated for 48 hrs by sulforhodamine B assay; type: functional
# ACHN = test: Growth inhibition against human ACHN cells assessed as total growth inhibitory concentration incubated for 48 hrs by sulforhodamine B assay; type: functional
# NCI-H23 [4] = test: Antiproliferative activity against human NCI-H23 cells assessed as cell growth at 0.00001 M incubated for 48 hrs by SRB assay relative to control; type: functional; conditions: read-out: Activity
# U-251 = test: Antiproliferative activity against human U-251 cells assessed as cell growth at 0.00000001 M incubated for 48 hrs by SRB assay relative to control; type: functional; conditions: dose 10 nM, read-out: Activity
# EKVX = test: Antiproliferative activity against human EKVX cells assessed as cell growth at 0.0000001 M incubated for 48 hrs by SRB assay relative to control; type: functional; conditions: dose 100 nM, read-out: Activity; how it was run: as §1
# NCI-H23 [5] = test: Growth inhibition against human NCI-H23 cells incubated for 48 hrs by sulforhodamine B assay; type: functional
# IGROV-1 [6] = test: Antiproliferative activity against human IGROV-1 cells assessed as cell growth at 0.0001 M incubated for 48 hrs by SRB assay relative to control; type: functional; conditions: read-out: Activity
# IGROV-1 [7] = test: Antiproliferative activity against human IGROV-1 cells assessed as cell growth inhibition by measuring lethal concentration incubated for 48 hrs by sulforhodamine B assay; type: functional; conditions: read-out: LC50 (the source's name)
# Calf thymus DNA = test: Binding affinity to calf thymus DNA assessed as intercalation by measuring hypochromic shift at 20 uM by UV-vis spectrophotometric method relative to control; type: nucleic-acid assay; conditions: Bos taurus
# BT-549 = test: Antiproliferative activity against human BT-549 cells assessed as cell growth at 0.000001 M incubated for 48 hrs by SRB assay relative to control; type: functional; conditions: read-out: Activity; how it was run: as §2
# HT-29 = test: Antiproliferative activity against human HT-29 cells assessed as cell growth at 0.00000001 M incubated for 48 hrs by SRB assay relative to control; type: functional; conditions: dose 10 nM, read-out: Activity; how it was run: as §1
# UACC-257 = test: Growth inhibition against human UACC-257 cells incubated for 48 hrs by sulforhodamine B assay; type: functional
# SNB-19 = test: Antiproliferative activity against human SNB-19 cells assessed as cell growth at 0.0001 M incubated for 48 hrs by SRB assay relative to control; type: functional; conditions: read-out: Activity
# Malme-3M [8] = test: Antiproliferative activity against human Malme-3M cells assessed as cell growth at 0.00000001 M incubated for 48 hrs by SRB assay relative to control; type: functional; conditions: dose 10 nM, read-out: Activity
# UACC-62 [9] = test: Antiproliferative activity against human UACC-62 cells assessed as cell growth at 0.00000001 M incubated for 48 hrs by SRB assay relative to control; type: functional; conditions: dose 10 nM, read-out: Activity
# SF-268 [10] = test: Growth inhibition against human SF-268 cells assessed as total growth inhibitory concentration incubated for 48 hrs by sulforhodamine B assay; type: functional
# MOLT-4 [11] = test: Antiproliferative activity against human MOLT-4 cells assessed as cell growth at 0.0000001 M incubated for 48 hrs by SRB assay relative to control; type: functional; conditions: dose 100 nM, read-out: Activity
# A549 [12] = test: Antiproliferative activity against human A549 cells assessed as cell growth at 0.0001 M incubated for 48 hrs by SRB assay relative to control; type: functional; conditions: read-out: Activity; how it was run: as §2
# IGROV-1 [13] = test: Growth inhibition against human IGROV-1 cells assessed as total growth inhibitory concentration incubated for 48 hrs by sulforhodamine B assay; type: functional
# SF-268 [14] = test: Antiproliferative activity against human SF-268 cells assessed as cell growth at 0.0001 M incubated for 48 hrs by SRB assay relative to control; type: functional; conditions: read-out: Activity
# A549 [15] = test: Antiproliferative activity against human A549 cells assessed as cell growth at 0.0000001 M incubated for 48 hrs by SRB assay relative to control; type: functional; conditions: dose 100 nM, read-out: Activity; how it was run: as §2
# SK-MEL-28 = test: Antiproliferative activity against human SK-MEL-28 cells assessed as cell growth at 0.000001 M incubated for 48 hrs by SRB assay relative to control; type: functional; conditions: read-out: Activity
# MDA-MB-435 = test: Growth inhibition against human MDA-MB-435 cells incubated for 48 hrs by sulforhodamine B assay; type: functional
# MDA-MB-468 = test: Antiproliferative activity against human MDA-MB-468 cells assessed as cell growth at 0.000001 M incubated for 48 hrs by SRB assay relative to control; type: functional; conditions: read-out: Activity
# LOX IMVI = test: Growth inhibition against human LOX IMVI cells incubated for 48 hrs by sulforhodamine B assay; type: functional
# Malme-3M [16] = test: Antiproliferative activity against human Malme-3M cells assessed as cell growth at 0.0001 M incubated for 48 hrs by SRB assay relative to control; type: functional; conditions: read-out: Activity
# SF-539 = test: Antiproliferative activity against human SF-539 cells assessed as cell growth at 0.0000001 M incubated for 48 hrs by SRB assay relative to control; type: functional; conditions: dose 100 nM, read-out: Activity
SMILES,growth at 100 µM (HL-60),TGI (OVCAR-8),GI50 (KM12),GI50 (HCT-15),growth at 100 µM (A498),growth at 100 µM (RXF 393),CC50 (MOLT-4 [1]),Kb (Albumin),growth at 10 µM (UACC-62 [2]),growth at 10 µM (786-0),TGI (MOLT-4 [3]),TGI (ACHN),growth at 10 µM (NCI-H23 [4]),growth at 0.01 µM (U-251),growth at 0.1 µM (EKVX),GI50 (NCI-H23 [5]),growth at 100 µM (IGROV-1 [6]),CC50 (IGROV-1 [7]),Activity (Calf thymus DNA),growth at 1 µM (BT-549),other results
COc1ccc(-c2cn3ccnc3c(-c3ccc4ncn(C5CCCCC5)c4c3)n2)cc1,-7%,> 100000 nM,1350 nM,722 nM,24%,19%,> 100000 nM,1.95 10^5/M,7%,-32%,> 100000 nM,> 100000 nM,13%,102%,89%,2110 nM,24%,> 100000 nM,20.8%,26%,growth at 0.01 µM (HT-29): 94%; GI50 (UACC-257): > 100000 nM; growth at 100 µM (SNB-19): 15%; growth at 0.01 µM (Malme-3M [8]): 100%; growth at 0.01 µM (UACC-62 [9]): 94%; TGI (SF-268 [10]): > 100000 nM; growth at 0.1 µM (MOLT-4 [11]): 109%; growth at 100 µM (A549 [12]): 16%; TGI (IGROV-1 [13]): > 100000 nM; growth at 100 µM (SF-268 [14]): 29%; growth at 0.1 µM (A549 [15]): 103%; growth at 1 µM (SK-MEL-28): 58%; GI50 (MDA-MB-435): 312 nM; growth at 1 µM (MDA-MB-468): 47%; GI50 (LOX IMVI): 741 nM; growth at 100 µM (Malme-3M [16]): 49%; growth at 0.1 µM (SF-539): 97%
c1ccc(Cn2cnc3ccc(-c4nc(-c5ccc6c(c5)ncn6C5CCCCC5)cn5ccnc45)cc32)cc1,-18%,6540 nM,2090 nM,1570 nM,-83%,-33%,> 100000 nM,2.65 10^4/M,-37%,4%,> 100000 nM,> 100000 nM,-46%,98%,91%,1880 nM,18%,> 100000 nM,15.3%,62%,growth at 0.01 µM (HT-29): 99%; GI50 (UACC-257): 2240 nM; growth at 100 µM (SNB-19): 32%; growth at 0.01 µM (Malme-3M [8]): 92%; growth at 0.01 µM (UACC-62 [9]): 92%; TGI (SF-268 [10]): > 100000 nM; growth at 0.1 µM (MOLT-4 [11]): 114%; growth at 100 µM (A549 [12]): -40%; TGI (IGROV-1 [13]): > 100000 nM; growth at 100 µM (SF-268 [14]): 5%; growth at 0.1 µM (A549 [15]): 109%; growth at 1 µM (SK-MEL-28): 87%; GI50 (MDA-MB-435): 2200 nM; growth at 1 µM (MDA-MB-468): 89%; GI50 (LOX IMVI): 1640 nM; growth at 100 µM (Malme-3M [16]): 23%; growth at 0.1 µM (SF-539): 92%
